Screening results as filed in PubChem BioAssay.
GSK3B inh: human GSK3beta kinase inhibition; AID 2097; GST-GSK3beta kinase, ADP-Glo luminescence, 60 min; active compounds read low; activity score (negative = inhibition), % at 10 µM; 300,000 compounds, 0.038% hits;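 active = more than half of replicate wells score below -50%, meaning over 50% inhibition versus plate controls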;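 note: 0% = median DMSO wells and -100% = median GW8510 positive control wells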
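Assay system: GST-tagged human GSK3beta kinase, cell-free; Input: 1.6 ng GSK3beta; Medium: Tris/MgCl2 kinase buffer; Timing: 60 min enzyme reaction, room temperature; Signal: ADP-Glo luminescence quantifying ADP generated by kinase; Evaluation: score relative to plate controls; Benchmarks: DMSO neutral wells and GW8510 at 20 µM as positive.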
Dyrk1A ADPGlo: Dyrk1A (rat) kinase inhibition; Q63470; ADP-Glo luminescence, NFATc1 peptide; inhibition, % at 12.5 µM; 310,000 compounds, 0.43% hits; AID 504441; in the data active = inhibition above about 50%;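 note: plate controls were vehicle with enzyme for no effect and no enzyme for full effect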
Rin1-Abl PPI inh: inhibitors of human Rin1-Abl protein interaction; TR-FRET Rin1/Abl binding, biochemical; 360,000 compounds, 0.4% hits; AID 588664; inhibition, % at 7.35 µM; in the data active = inhibition above about 5%, passing the limit was not always enough
Arrestin-AP2 inh: inhibitors of human beta-arrestin and AP2 interaction. 340,000 compounds, 0.31% hits. inhibition, % at 10 µM. FITC-arrestin peptide / GST-AP2 beads, flow cytometry; AP2 beta2 appendage carries R879A mutation;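 active = inhibition above a set limit, near 3 SD of compounds lacking own fluorescence, cut at about 54% in these data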;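 note: plate controls were DMSO wells for no effect and 5 µM unlabelled arrestin peptide for full effect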
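System: GST-AP2 R879A glutathione beads; medium: PBS, Tween 20 0.05%, BSA 0.1%; reagent: fluorescein-tagged arrestin peptide at 50 nM final; schedule: pre-incubation 12 min, peptide binding 1 h, room temperature; detection: flow cytometry, FL1 (488/535 nm); read-out: inhibition as reduced fluorescein signal on beads, percent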
GSK3A inh: blocks human GSK-3 alpha kinase; AID 2650; 320,000 compounds, 0.1% hits; P49840; inhibition, % at 10 µM; ADP-Glo luminescence, 60 min;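 active = more than half of replicates show inhibition above 20%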;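 note: GST-tagged GSK-3 alpha with peptide substrate and 25 µM ATP; 0% = DMSO neutral wells and 100% = GW8510 positive control wells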
STK33 inh: inhibitors of human STK33 kinase | 320,000 compounds, 0.073% hits | inhibition, % at 10 µM | Q9BYT3 | AID 2661 | purified STK33, MBP phosphorylation, ADP-Glo luminescence;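 active = inhibition at or above 25%, using the most active replicate where run in duplicate; inactive = inhibition below 25%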
Target sequence (Q9BYT3 whole entry, looked up): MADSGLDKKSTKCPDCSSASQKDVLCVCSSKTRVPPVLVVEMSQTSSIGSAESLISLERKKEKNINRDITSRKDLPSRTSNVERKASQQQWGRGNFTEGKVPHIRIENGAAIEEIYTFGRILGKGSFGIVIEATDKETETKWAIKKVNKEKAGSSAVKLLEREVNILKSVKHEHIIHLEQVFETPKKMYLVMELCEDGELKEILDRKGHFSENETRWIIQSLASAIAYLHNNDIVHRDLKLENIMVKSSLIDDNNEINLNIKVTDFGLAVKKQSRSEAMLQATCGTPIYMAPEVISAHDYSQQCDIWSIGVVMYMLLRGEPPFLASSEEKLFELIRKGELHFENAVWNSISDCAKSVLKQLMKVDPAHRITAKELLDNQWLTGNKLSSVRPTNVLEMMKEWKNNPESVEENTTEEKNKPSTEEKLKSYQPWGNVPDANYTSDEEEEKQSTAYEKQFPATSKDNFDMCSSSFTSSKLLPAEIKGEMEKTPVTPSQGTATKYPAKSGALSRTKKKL
Dyrk1A artifact: interferes with ADP-Glo luciferase readout without Dyrk1A; AC50, µM (series often up to 12 µM), for the others: at the top dose activity change, negative = inhibition; ADP-Glo luciferase artifact assay, no Dyrk1A, luminescence; 1,300 tested, under 10 active; shares compounds with Dyrk1A ADPGlo;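 active = fitted half-maximal dose AC50 no more than ten times the top valid tested dose, with luminescence dropping as dose rises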
The depositor's hits bear a star. Rows were chosen to be rich in hits. Some 0.99% of all compounds tested hit in one or more screens of this group.

`COc1ccc(Nc2nc(N3CCCC3)c3ccccc3n2)cc1` gave GSK3B inh -4, Dyrk1A ADPGlo 15, Rin1-Abl PPI inh 1, Arrestin-AP2 inh 3, GSK3A inh 2 and STK33 inh 3.
Screening N#CC1=C(c2ccccc2)/C(=C/c2ccccc2)OC1=O returned GSK3B inh -1, Dyrk1A ADPGlo -2, Rin1-Abl PPI inh 3, Arrestin-AP2 inh 9, GSK3A inh -1 and STK33 inh 0.
`CCN1CCN(C(=O)C(C)Sc2nc3nc(C)cc(C)n3n2)CC1` (configuration not stated) gave Dyrk1A ADPGlo -1, Rin1-Abl PPI inh 2, Arrestin-AP2 inh 4, GSK3A inh 2 and STK33 inh 8.
For Cc1cccc(C(=O)N/C(=C\c2ccco2)C(=O)N2CCCCCC2)c1 the results were GSK3B inh 1, Dyrk1A ADPGlo 4, Rin1-Abl PPI inh 0, Arrestin-AP2 inh -21, GSK3A inh -3 and STK33 inh -1.
For O=C(CS(=O)(=O)c1ccccc1)Nc1ccccc1Br the results were Rin1-Abl PPI inh -1 and Arrestin-AP2 inh 4.
Screening O=c1cc(-c2ccco2)oc2c1ccc1ccccc12 returned GSK3B inh -1, Dyrk1A ADPGlo 59*, Rin1-Abl PPI inh -2, Arrestin-AP2 inh 1, GSK3A inh 3, STK33 inh 1 and Dyrk1A artifact 7%.
[O-]/C(=C(\C(=S)Nc1cccc2ccccc12)[n+]1ccccc1)c1ccc(Cl)s1 was read as GSK3B inh 1, Dyrk1A ADPGlo 0, Rin1-Abl PPI inh -3, Arrestin-AP2 inh -10, GSK3A inh -3 and STK33 inh -1.
Screening O=C(Nc1cccc(-c2nn[nH]n2)c1)c1csc2c1CCCC2 returned GSK3B inh 2, Dyrk1A ADPGlo 56*, Rin1-Abl PPI inh 0, Arrestin-AP2 inh -7, GSK3A inh 3, STK33 inh 5 and Dyrk1A artifact 7%.
`Nc1c(C(=O)NCc2ccccc2)nnn1Cc1ccccc1` gave GSK3B inh 7, Dyrk1A ADPGlo 60*, Rin1-Abl PPI inh 1, Arrestin-AP2 inh 1, GSK3A inh -3, STK33 inh 0 and Dyrk1A artifact 10%.
c1cncc(-c2nc(NCCCn3ccnc3)c3ccccc3n2)c1 was read as GSK3B inh -55*, Dyrk1A ADPGlo 75*, Rin1-Abl PPI inh -1, Arrestin-AP2 inh -9, GSK3A inh 71*, STK33 inh 12 and Dyrk1A artifact 9%.
`COc1ccc2c(c1)CCc1cc(C(=O)O)sc1-2` gave GSK3B inh 1, Dyrk1A ADPGlo 55*, Rin1-Abl PPI inh -5, Arrestin-AP2 inh -8, GSK3A inh -7, STK33 inh 5 and Dyrk1A artifact 7%.
For COc1ccc(-c2cc(NCc3ccccn3)n3ncnc3n2)cc1 the results were GSK3B inh -6, Dyrk1A ADPGlo 9, Rin1-Abl PPI inh 4, Arrestin-AP2 inh 9, GSK3A inh 42 and STK33 inh 0.
For O=C1NC(=O)/C(=C\c2ccc(O)cc2O)S1 the results were GSK3B inh -13, Dyrk1A ADPGlo 85*, Rin1-Abl PPI inh 4, Arrestin-AP2 inh 11, GSK3A inh 24, STK33 inh 36* and Dyrk1A artifact 8%.
`Cc1ccccc1NC(=O)C1CCCN1S(=O)(=O)c1ccc2c(c1)n(C)c(=O)c(=O)n2C` (configuration not stated) gave GSK3B inh 3, Dyrk1A ADPGlo 58*, Rin1-Abl PPI inh -3, Arrestin-AP2 inh 9, GSK3A inh 1, STK33 inh -3 and Dyrk1A artifact 6%.
Screening Cc1cc(Cl)cc2sc(=S)[nH]c12 returned Dyrk1A ADPGlo 11, Rin1-Abl PPI inh 0 and Arrestin-AP2 inh -2.
`O=C1NC(=S)S/C1=C/c1ccc(Oc2cnccn2)cc1` gave GSK3B inh 2, Dyrk1A ADPGlo 65*, Rin1-Abl PPI inh -1, Arrestin-AP2 inh 3, GSK3A inh -2, STK33 inh 0 and Dyrk1A artifact 10%.
